Data as given in ChEMBL document CHEMBL4477235, “Evolution of a Novel, Orally Bioavailable Series of PI3Kδ Inhibitors from an Inhaled Lead for the Treatment of Respiratory Disease” (J Med Chem, 2016).
Converted amounts (≈) assume the structure as drawn.

How the values were obtained:
[1] = Clearance in Sprague-Dawley rat at 1 mg/kg, iv measured up to 7 hrs by LC-MS/MS analysis relative to liver blood flow; format: ADME, organism-based; conditions: in vivo
Procedure, shortened: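 Male Sprague Dawley rats (n = 2/route), intravenous dose as a solution in DMSO/PEG200/water (5:45:50 v/v/v) at 2 mL/kg. Serial tail-vein blood sampling over 0–7 h. LC–MS/MS quantification of parent. Noncompartmental analysis.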

[2] = Half life in Brown Norway rat acute OVA model of TH2-driven lung inflammation at 3 mg/kg, po pretreated for 30 mins followed by OVA challenge; format: ADME, organism-based; conditions: in vivo
[3] = AUC(infinity) in Sprague-Dawley rat at 3 mg/kg, po measured up to 7 hrs by LC-MS/MS analysis; format: ADME, organism-based; design: dose 3 mg/kg, time infinity, route oral; conditions: in vivo, 7 h
Procedure, shortened: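 Male Sprague Dawley rats (n = 2/route), oral dose in DMSO/PEG200/water (5:45:50 v/v/v) at 6 mL/kg. Serial tail-vein bleeds over 0–7 h. Parent compound quantified by LC–MS/MS. Parameters from noncompartmental analysis.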

[4] = biological target: Mitogen-activated protein kinase kinase kinase 5 (Homo sapiens, UniProt Q99683); test: Inhibition of ASK1 (unknown origin)
Chain of Mitogen-activated protein kinase kinase kinase 5 (Q99683 whole entry): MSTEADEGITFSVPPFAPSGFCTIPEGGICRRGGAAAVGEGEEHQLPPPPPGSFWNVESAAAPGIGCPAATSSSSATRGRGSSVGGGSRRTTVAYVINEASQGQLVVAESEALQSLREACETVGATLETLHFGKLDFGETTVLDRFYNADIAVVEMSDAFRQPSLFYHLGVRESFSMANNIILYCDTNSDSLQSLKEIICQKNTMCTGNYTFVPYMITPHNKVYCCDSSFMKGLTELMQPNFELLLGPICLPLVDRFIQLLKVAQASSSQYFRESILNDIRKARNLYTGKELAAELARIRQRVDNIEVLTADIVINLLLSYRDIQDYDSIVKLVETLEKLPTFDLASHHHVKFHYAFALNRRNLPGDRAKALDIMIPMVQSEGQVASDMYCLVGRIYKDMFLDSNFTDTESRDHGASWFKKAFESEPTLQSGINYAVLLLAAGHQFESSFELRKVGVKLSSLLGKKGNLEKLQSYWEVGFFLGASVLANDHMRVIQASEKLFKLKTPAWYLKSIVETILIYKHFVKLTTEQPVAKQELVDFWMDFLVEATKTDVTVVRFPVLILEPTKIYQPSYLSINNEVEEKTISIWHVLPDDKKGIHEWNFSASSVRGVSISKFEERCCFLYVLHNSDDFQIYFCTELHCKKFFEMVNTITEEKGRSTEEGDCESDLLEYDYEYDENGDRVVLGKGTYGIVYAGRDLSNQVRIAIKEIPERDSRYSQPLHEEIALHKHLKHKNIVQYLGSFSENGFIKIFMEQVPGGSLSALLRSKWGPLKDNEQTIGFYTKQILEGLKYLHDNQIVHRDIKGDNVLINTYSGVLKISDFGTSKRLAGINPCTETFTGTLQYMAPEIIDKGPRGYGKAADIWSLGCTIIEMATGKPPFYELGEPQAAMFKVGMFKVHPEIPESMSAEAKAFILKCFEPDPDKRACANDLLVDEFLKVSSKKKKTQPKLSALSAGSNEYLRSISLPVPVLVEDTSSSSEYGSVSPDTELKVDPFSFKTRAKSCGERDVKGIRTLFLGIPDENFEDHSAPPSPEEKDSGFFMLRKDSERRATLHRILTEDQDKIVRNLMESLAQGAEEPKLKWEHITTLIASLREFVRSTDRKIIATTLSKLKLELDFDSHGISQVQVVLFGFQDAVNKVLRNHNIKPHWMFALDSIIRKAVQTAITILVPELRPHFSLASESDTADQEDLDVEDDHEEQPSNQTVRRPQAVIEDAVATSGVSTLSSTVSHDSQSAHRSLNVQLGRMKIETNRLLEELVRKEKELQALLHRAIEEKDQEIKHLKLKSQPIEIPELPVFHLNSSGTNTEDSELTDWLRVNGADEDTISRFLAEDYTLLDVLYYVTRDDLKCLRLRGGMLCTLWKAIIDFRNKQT

[5] = biological target: Mitogen-activated protein kinase 14 (Homo sapiens, UniProt Q16539); test: Inhibition of P38alpha (unknown origin)
Chain of Mitogen-activated protein kinase 14 (Q16539 whole entry): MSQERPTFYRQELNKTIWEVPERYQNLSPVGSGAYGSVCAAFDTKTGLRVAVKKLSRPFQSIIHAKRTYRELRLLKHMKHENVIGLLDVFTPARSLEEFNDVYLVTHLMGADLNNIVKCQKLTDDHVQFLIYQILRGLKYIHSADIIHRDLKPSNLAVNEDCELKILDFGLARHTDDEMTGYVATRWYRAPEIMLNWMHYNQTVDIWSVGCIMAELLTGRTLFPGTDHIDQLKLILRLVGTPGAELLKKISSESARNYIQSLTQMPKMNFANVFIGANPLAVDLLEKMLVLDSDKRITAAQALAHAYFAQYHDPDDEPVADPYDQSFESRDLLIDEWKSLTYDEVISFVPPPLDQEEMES

[6] = Drug uptake in blood of Brown Norway rat acute OVA model of TH2-driven lung inflammation at 3 mg/kg, po pretreated for 30 mins followed by OVA challenge measured 1 hr post dose; format: ADME, organism-based; conditions: read-out: Drug uptake
Procedure, shortened: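 Sensitized Brown Norway rats given oral compound 30 min before intratracheal OVA challenge. Blood concentration taken 1 h after dosing, i.e. 30 min after challenge.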

[7] = AUC(infinity) in Wistar Han rat at 1 mg/kg; format: ADME, organism-based; design: dose 1 mg/kg, time infinity; conditions: in vivo
[8] = Oral bioavailability in Sprague-Dawley rat at 3 mg/kg measured up to 7 hrs by LC-MS/MS analysis; format: ADME, organism-based; conditions: in vivo, 7 h
Procedure, shortened: (§1)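 Male Sprague Dawley rats, n = 2 per route, were dosed discretely at 3 mg/kg orally or 1 mg/kg intravenously. The dosing solution was DMSO/PEG200/water (5:45:50 v/v/v). Serial tail-vein blood samples were taken over 0–7 h, and parent compound was quantified by LC–MS/MS. Parameters were estimated by noncompartmental analysis.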

[9] = Volume of distribution at steady state in Sprague-Dawley rat at 3 mg/kg, po or 1 mg/kg, iv measured up to 7 hrs by LC-MS/MS analysis; format: ADME, organism-based; conditions: in vivo, read-out: Vdss; procedure, shortened: as §1
Homo sapiens = species: Homo sapiens; test: Selectivity ratio of IC50 for PI3Kbeta (unknown origin) to IC50 for PI3Kdelta (unknown origin)
Procedure, shortened: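 Ratio of each isoform's HTRF IC50 to the PI3Kδ HTRF IC50. Enzymes were preincubated 15 min with 4-fold compound dilutions in HEPES pH 7.0, MgCl2, DTT buffer. […] PIP2 was 5 µM for δ and 8 µM for α/β/γ. 60 min reaction, then EDTA quench with GRP-1 PH domain/APC/Eu detection. Four-parameter fit.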

[10] = biological target: Epidermal growth factor receptor (Homo sapiens, UniProt P00533); test: Inhibition of EGFR (unknown origin)
[11] = biological target: Tyrosine-protein kinase ITK/TSK (Homo sapiens, UniProt Q08881); test: Inhibition of ITK (unknown origin)
Chain of Tyrosine-protein kinase ITK/TSK (Q08881 whole entry): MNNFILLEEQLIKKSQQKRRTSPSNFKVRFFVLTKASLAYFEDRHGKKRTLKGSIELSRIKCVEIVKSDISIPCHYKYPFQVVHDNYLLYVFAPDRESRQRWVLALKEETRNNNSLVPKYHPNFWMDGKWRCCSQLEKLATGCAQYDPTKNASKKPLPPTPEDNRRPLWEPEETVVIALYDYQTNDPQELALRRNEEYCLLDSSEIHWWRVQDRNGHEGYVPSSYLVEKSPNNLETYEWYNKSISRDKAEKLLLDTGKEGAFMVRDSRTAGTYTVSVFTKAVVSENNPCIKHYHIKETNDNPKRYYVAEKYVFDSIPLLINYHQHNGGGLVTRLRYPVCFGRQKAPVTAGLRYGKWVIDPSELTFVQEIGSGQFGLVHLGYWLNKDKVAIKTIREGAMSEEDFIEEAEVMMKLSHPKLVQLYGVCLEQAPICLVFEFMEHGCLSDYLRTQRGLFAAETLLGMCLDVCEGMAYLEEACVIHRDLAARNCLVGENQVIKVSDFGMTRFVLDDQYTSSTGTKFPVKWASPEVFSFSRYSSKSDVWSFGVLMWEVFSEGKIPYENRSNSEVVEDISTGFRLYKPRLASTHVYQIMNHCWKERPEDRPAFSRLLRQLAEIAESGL

[12] = AUC(infinity) in Brown Norway rat acute OVA model of TH2-driven lung inflammation at 3 mg/kg, po pretreated for 30 mins followed by OVA challenge; format: ADME, organism-based; design: dose 3 mg/kg, time infinity, route oral; conditions: in vivo
Procedure, shortened: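 Male Brown Norway rats weighing 250–300 g were sensitised intraperitoneally with 10 μg OVA plus 20 mg Al(OH)₃ in 1 mL on days 1 and 7. On day 21 or 28 they were challenged intratracheally with 0.2 mL OVA under isoflurane. Compound was dosed orally 30 min before challenge. Blood exposure was measured in the same animals, with the 1 h post-dose concentration also recorded.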

[13] = biological target: 3',5'-cyclic-AMP phosphodiesterase 4B (Homo sapiens, UniProt Q07343); test: Inhibition of PDE4B (unknown origin)
Sphingosine kinase 2 = Sphingosine kinase 2 (Homo sapiens, UniProt Q9NRA0); test: Inhibition of SPHK2 (unknown origin)
Chain of Sphingosine kinase 2 (Q9NRA0 whole entry): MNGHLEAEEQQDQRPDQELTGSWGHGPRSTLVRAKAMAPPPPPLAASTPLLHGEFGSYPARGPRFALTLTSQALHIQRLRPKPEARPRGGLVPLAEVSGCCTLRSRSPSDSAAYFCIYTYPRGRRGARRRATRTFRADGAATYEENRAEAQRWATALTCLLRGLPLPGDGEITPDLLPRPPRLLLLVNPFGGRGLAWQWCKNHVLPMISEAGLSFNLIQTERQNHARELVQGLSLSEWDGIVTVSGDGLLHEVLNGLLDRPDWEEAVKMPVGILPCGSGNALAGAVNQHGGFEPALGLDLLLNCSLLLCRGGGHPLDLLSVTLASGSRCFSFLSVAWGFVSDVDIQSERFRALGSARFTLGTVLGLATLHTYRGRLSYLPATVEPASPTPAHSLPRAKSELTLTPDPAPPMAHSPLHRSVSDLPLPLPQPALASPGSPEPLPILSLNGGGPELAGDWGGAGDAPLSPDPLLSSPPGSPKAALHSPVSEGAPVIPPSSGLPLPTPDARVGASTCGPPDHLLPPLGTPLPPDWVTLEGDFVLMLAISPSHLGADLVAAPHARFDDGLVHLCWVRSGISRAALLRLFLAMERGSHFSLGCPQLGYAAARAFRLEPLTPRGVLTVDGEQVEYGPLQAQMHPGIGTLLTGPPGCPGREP

[14] = Inhibition of DAGK (unknown origin); design: species or system Homo sapiens
[15] = biological target: Tyrosine-protein kinase JAK3 (Homo sapiens, UniProt P52333); test: Inhibition of JAK3 (unknown origin)
[16] = biological target: Choline/ethanolamine kinase (Homo sapiens, UniProt Q9Y259); test: Inhibition of CHKB (unknown origin)
[17] = Kinetic solubility in phosphate buffered saline at pH 7.4 after 1 hr by chemiluminescent nitrogen detection method; format: physicochemical; conditions: read-out: Kinetic_solubility
Procedure, shortened: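 The sample was then filtered, and the filtrate was quantified by calibrated flow-injection chemiluminescent nitrogen detection. Standard error was ±30 µM, and the upper limit was 500 µM from the 10 mM stock.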

[18] = biological target: Inhibitor of nuclear factor kappa-B kinase subunit alpha (Homo sapiens, UniProt O15111); test: Inhibition of IKK1 (unknown origin)
[19] = biological target: Phosphatidylinositol 5-phosphate 4-kinase type-2 alpha (Homo sapiens, UniProt P48426); test: Inhibition of PIP4K2A (unknown origin)
Chain of Phosphatidylinositol 5-phosphate 4-kinase type-2 alpha (P48426 whole entry): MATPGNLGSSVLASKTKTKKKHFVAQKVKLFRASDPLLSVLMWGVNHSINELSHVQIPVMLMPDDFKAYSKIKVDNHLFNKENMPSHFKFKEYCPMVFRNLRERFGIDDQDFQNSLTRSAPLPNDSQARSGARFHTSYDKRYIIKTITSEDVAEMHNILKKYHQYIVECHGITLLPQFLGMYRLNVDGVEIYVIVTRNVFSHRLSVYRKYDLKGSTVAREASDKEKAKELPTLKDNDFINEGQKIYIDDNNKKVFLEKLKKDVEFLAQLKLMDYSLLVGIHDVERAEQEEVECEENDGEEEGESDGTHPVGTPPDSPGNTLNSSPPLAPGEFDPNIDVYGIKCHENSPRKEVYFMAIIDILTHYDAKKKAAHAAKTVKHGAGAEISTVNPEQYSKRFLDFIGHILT

[20] = biological target: Glycogen synthase kinase-3 beta (Homo sapiens, UniProt P49841); test: Inhibition of GSK3beta (unknown origin)
Choline kinase alpha = Choline kinase alpha (Homo sapiens, UniProt P35790); test: Inhibition of choline kinase alpha (unknown origin)
[21] = biological target: Tyrosine-protein kinase BTK (Homo sapiens, UniProt Q06187); test: Inhibition of BTK (unknown origin)
[22] = Clearance in human liver microsomes at 0.5 uM measured up to 30 mins by LC-MS/MS analysis; format: ADME, Microsome; conditions: 0.5 h
[23] = Fraction unbound in Brown Norway rat acute OVA model of TH2-driven lung inflammation at 3 mg/kg, po pretreated for 30 mins followed by OVA challenge measured 1 hr post dose by HPLC analysis; format: ADME, organism-based; conditions: in vivo
Procedure, shortened: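 Unbound concentration at 1 h post-dose estimated by an internal algorithm from binding to HPLC columns coated with HSA and α-glycoprotein.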

[24] = biological target: Phosphatidylinositol 4-kinase alpha (Homo sapiens, UniProt P42356); test: Inhibition of PIK4A (unknown origin)
[25] = biological target: Phosphatidylinositol 4-phosphate 3-kinase C2 domain-containing subunit beta (Homo sapiens, UniProt O00750); test: Inhibition of PIK3C2B (unknown origin)
Chain of Phosphatidylinositol 4-phosphate 3-kinase C2 domain-containing subunit beta (O00750 whole entry, the tested form may be a part): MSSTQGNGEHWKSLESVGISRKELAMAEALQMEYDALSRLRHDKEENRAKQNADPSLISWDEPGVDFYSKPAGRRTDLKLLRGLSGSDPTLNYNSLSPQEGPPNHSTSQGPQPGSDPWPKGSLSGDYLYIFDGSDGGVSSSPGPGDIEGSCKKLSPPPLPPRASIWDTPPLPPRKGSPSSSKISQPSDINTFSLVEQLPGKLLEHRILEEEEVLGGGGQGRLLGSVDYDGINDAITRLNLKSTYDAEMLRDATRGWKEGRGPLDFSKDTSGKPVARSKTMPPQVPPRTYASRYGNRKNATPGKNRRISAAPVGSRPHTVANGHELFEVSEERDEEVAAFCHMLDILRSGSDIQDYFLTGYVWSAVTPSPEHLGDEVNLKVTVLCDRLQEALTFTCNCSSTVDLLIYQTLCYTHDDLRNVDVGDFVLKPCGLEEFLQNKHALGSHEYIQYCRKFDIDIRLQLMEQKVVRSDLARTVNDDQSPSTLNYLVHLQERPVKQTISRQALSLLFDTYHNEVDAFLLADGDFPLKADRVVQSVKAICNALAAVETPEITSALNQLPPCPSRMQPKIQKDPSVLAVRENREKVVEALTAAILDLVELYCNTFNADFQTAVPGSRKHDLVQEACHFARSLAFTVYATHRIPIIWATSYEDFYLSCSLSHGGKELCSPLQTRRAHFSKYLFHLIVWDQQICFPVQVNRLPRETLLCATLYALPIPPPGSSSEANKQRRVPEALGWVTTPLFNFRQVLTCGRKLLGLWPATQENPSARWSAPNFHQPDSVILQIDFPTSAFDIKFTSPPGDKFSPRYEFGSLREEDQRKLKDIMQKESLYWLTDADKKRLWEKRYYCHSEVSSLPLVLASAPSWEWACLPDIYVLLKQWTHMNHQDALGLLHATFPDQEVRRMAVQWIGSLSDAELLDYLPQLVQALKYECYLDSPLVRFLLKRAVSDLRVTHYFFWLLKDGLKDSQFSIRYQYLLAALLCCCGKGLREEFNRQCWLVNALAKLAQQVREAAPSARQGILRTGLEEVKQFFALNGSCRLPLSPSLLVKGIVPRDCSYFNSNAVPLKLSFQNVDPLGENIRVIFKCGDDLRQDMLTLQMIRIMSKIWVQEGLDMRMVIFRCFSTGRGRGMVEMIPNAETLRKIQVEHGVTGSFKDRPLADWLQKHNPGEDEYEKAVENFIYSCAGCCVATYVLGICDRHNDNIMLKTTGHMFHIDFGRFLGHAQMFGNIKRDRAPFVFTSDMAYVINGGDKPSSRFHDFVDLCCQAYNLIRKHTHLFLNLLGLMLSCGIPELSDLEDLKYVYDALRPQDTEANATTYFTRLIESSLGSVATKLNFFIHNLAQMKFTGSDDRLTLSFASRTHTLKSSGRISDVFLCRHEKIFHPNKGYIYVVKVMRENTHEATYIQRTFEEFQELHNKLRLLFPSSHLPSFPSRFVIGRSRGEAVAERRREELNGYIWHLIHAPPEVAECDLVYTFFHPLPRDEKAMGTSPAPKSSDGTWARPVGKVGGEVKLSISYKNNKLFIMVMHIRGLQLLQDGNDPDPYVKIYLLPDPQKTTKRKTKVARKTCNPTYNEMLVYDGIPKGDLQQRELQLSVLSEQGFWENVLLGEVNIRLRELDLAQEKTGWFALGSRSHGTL

CL [1]: < 20%
half-life [2]: 10.6 h
AUC [3]: 673 ng·h/mL
IC50 [4]: > 10 µM
IC50 [5]: > 10 µM
concentration at 1 h [6]: 190 nM
AUC(0-inf) [7]: 673 ng·h/mL
F [8]: 54%
Vd [9]: 1.1 L/kg
Ratio IC50 (Homo sapiens): 63
IC50 [10]: > 10 µM
IC50 [11]: > 10 µM
AUC(0-inf) [12]: 454 ng·h/mL
IC50 [13]: > 10 µM
IC50 (Sphingosine kinase 2): > 10 µM
pIC50 [14]: < 5
IC50 [15]: > 10 µM
IC50 [16]: > 10 µM
solubility kinetic at 1 h [17]: 185 µg/mL (≈ 400 µM)
IC50 [18]: > 10 µM
IC50 [19]: > 10 µM
IC50 [20]: > 10 µM
IC50 (Choline kinase alpha): > 10 µM
IC50 [21]: > 10 µM
CLH [22]: < 0.5 mL/min/g
Drug uptake(free) [23]: 0.032 µM
IC50 [24]: > 10 µM
IC50 [25]: > 10 µM
SMILES: COc1ncc(-c2cc3c(c(NC(=O)CN4CCOCC4)c2)COC3)cc1NS(C)(=O)=O
